Measurements taken from ChEMBL document CHEMBL2010647, “N-Methylated sst2 Selective Somatostatin Cyclic Peptide Analogue as a Potent Candidate for Treating Neurogenic Inflammation” (ACS Med Chem Lett, 2011).
Calls of active or inactive are those of the source. The calls are words filed in the database; no cut-off is given here.

Columns and labels:
[1] = molecular target: Somatostatin receptor type 2 (Rattus norvegicus) (UniProt P30680); experiment: Inhibition of sst2 in rat trachea assessed as effect on EFS-induced CGRP release in stimulated and poststimulated tracheal fraction at 500 nM after 8 mins by radioimmunoassay technique relative to control; assay type: tissue-based; set-up: scale not given: the % may be the effect or the level left
Chain of Somatostatin receptor type 2 (Rattus norvegicus) (P30680 whole entry, the tested form may be a part): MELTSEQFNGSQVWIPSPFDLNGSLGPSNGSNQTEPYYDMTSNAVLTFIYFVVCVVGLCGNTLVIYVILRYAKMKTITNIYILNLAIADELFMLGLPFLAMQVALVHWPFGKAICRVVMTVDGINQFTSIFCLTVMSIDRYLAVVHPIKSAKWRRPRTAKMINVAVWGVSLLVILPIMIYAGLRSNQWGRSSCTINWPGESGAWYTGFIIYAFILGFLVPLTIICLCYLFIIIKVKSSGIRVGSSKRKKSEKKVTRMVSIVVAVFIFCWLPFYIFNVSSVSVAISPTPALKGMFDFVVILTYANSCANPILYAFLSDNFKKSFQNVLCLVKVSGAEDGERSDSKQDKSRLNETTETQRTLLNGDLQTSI
Outline: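 Whole tracheae from exsanguinated, deeply anaesthetised rats, two per 1.8 mL organ bath, equilibrated 60 min with oxygenated Krebs (pH 7.2, 37 °C, 1 mL/min perfusion). Three static 8 min fractions; EFS (40 V, 0.1 ms, 10 Hz, 120 s) in the second. Peptide (500 nM) added at the start of fractions 2 and 3. CGRP measured by RIA in 200 μL samples, normalised to wet tissue weight; n = 5.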

[2] = molecular target: Somatostatin receptor type 1 (Homo sapiens, UniProt P30872); experiment: Binding affinity to human sst1 by in vitro receptor autoradiography assay
Chain of Somatostatin receptor type 1 (P30872 whole entry): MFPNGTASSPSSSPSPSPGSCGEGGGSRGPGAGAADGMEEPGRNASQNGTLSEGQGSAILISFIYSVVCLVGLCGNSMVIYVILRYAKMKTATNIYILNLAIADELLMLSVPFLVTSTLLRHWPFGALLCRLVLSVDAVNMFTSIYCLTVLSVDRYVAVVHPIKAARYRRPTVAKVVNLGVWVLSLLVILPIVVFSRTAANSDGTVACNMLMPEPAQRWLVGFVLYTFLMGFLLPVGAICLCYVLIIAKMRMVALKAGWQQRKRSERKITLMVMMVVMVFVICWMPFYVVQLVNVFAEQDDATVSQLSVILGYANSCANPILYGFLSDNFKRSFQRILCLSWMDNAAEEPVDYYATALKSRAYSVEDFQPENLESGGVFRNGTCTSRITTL

[3] = molecular target: Somatostatin receptor type 2 (Homo sapiens, UniProt P30874); experiment: Binding affinity to human sst2 by in vitro receptor autoradiography assay
Chain of Somatostatin receptor type 2 (P30874 whole entry): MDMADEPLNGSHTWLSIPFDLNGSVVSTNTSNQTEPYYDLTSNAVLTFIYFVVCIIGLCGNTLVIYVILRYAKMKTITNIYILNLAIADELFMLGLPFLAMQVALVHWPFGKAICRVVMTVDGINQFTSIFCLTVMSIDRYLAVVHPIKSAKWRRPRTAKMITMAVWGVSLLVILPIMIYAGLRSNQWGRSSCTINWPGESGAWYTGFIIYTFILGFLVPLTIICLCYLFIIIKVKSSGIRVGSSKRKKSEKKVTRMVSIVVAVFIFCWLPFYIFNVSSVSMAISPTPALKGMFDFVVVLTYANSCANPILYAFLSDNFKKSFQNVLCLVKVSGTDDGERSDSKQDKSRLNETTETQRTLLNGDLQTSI

[4] = molecular target: Somatostatin receptor type 3 (Homo sapiens, UniProt P32745); experiment: Binding affinity to human sst3 by in vitro receptor autoradiography assay
Chain of Somatostatin receptor type 3 (P32745 whole entry): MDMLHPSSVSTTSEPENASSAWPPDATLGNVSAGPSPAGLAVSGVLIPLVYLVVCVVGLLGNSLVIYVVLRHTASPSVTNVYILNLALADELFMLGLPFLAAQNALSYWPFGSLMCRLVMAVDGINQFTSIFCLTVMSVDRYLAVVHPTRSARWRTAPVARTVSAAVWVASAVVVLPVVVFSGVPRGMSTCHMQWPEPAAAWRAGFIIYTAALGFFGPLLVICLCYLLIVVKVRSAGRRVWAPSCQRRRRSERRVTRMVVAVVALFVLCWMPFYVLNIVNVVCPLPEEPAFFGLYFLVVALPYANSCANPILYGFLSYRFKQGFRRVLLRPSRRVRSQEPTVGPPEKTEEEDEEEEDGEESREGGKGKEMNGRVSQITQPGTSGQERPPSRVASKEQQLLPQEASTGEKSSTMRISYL

[5] = molecular target: Somatostatin receptor type 4 (Homo sapiens, UniProt P31391); experiment: Binding affinity to human sst4 by in vitro receptor autoradiography assay
Chain of Somatostatin receptor type 4 (P31391 whole entry): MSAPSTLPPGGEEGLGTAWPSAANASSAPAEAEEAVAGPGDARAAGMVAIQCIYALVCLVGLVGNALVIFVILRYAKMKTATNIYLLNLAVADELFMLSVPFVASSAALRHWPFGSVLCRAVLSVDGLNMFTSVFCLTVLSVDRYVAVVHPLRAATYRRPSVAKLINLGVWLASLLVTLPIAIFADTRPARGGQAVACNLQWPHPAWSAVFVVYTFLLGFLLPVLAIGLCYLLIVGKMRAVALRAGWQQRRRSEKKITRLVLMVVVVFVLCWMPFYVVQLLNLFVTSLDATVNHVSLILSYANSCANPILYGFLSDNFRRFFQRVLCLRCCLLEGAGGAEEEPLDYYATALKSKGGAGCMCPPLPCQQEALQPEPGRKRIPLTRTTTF

[6] = molecular target: Somatostatin receptor type 5 (Homo sapiens, UniProt P35346); experiment: Binding affinity to human sst5 by in vitro receptor autoradiography assay
Chain of Somatostatin receptor type 5 (P35346 whole entry): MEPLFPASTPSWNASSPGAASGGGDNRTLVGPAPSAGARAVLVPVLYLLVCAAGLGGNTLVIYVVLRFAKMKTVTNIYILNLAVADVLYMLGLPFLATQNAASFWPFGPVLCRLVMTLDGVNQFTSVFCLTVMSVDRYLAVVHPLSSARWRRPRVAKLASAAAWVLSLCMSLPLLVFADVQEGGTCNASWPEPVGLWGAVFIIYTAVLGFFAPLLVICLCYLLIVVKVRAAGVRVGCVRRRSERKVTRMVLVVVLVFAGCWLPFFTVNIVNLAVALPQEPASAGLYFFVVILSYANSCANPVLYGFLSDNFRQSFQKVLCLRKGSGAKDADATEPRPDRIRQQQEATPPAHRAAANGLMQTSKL

[7] = system: Rattus norvegicus; experiment: Antiinflammatory activity in rat assessed as inhibition of mustard oil-evoked acute neurogenic plasma protein extravasation in paw skin at 100 ug/kg, ip […] administered 10 mins before induction of inflammation; assay type: functional
Outline: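 Rats received peptide 100 μg/kg ip 10 min before inflammation was induced with 1% mustard oil on dorsal paw skin; solvent-only controls run alongside. Read-out: Evans blue accumulated per g wet skin, given as mean + SEM, n = 6–10. Tested in blocks of 14–15 rats per day over 6 days, with treatments randomized. Mann–Whitney U test vs solvent.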

| SMILES | Activity [1] [%] | IC50 [2] [nM] | IC50 [3] [nM] | IC50 [4] [nM] | IC50 [5] [nM] | IC50 [6] [nM] | inhibition [7] | inhibition in vivo at 0.1 mg/kg [7] [%] |
| --- | --- | --- | --- | --- | --- | --- | --- | --- |
| CC(C)[C@@H]1NC(=O)[C@H](CCCCN)N(C)C(=O)[C@@H](Cc2c[nH]c3ccccc23)N(C)C(=O)[C@H](Cc2ccc(O)cc2)NC(=O)[C@H](C)N(C)C(=O)[C@H](Cc2ccccc2)NC1=O | 153 | > 1000 | 3.1 | 172 | > 1000 | 196 | inactive |  |
| CC(C)[C@@H]1NC(=O)[C@H](CCCCN)N(C)C(=O)[C@@H](Cc2c[nH]c3ccccc23)NC(=O)[C@H](Cc2ccc(O)cc2)NC(=O)[C@H](C)N(C)C(=O)[C@H](Cc2ccccc2)N(C)C1=O | 343 | > 1000 | 4.1 | 175 | 373 | 137 |  |  |
| CC(C)[C@@H]1NC(=O)[C@H](CCCCN)N(C)C(=O)[C@@H](Cc2c[nH]c3ccccc23)NC(=O)[C@H](Cc2ccc(O)cc2)NC(=O)[C@H](C)N(C)C(=O)[C@H](Cc2ccccc2)NC1=O | 182 | > 1000 | 4.2 | 308 | > 1000 | 247 | inactive |  |
| CC(C)[C@@H]1NC(=O)[C@H](CCCCN)N(C)C(=O)[C@@H](Cc2c[nH]c3ccccc23)N(C)C(=O)[C@H](Cc2ccc(O)cc2)NC(=O)[C@H](C)N(C)C(=O)[C@H](Cc2ccccc2)N(C)C1=O | 100 | > 1000 | 44 | 200 | > 1000 | 263 |  | 40 |

Second part, led by results:

| Activity [1] [%] | IC50 [2] [nM] | IC50 [3] [nM] | IC50 [4] [nM] | IC50 [5] [nM] | IC50 [6] [nM] | SMILES | inhibition [7] | inhibition in vivo at 0.1 mg/kg [7] [%] |
| --- | --- | --- | --- | --- | --- | --- | --- | --- |
| 355 | > 1000 | 4.4 | 98 | > 1000 | 53 | CC(C)[C@@H]1NC(=O)[C@H](CCCCN)NC(=O)[C@@H](Cc2c[nH]c3ccccc23)NC(=O)[C@H](Cc2ccc(O)cc2)NC(=O)[C@H](C)N(C)C(=O)[C@H](Cc2ccccc2)N(C)C1=O |  |  |
| 360 | > 1000 | 5.5 | 205 | > 1000 | 126 | CC(C)[C@@H]1NC(=O)[C@H](CCCCN)NC(=O)[C@@H](Cc2c[nH]c3ccccc23)N(C)C(=O)[C@H](Cc2ccc(O)cc2)NC(=O)[C@H](C)N(C)C(=O)[C@H](Cc2ccccc2)NC1=O |  |  |
| 268 | > 1000 | 45 | 82 | > 1000 | 76 | CC(C)[C@@H]1NC(=O)[C@H](CCCCN)NC(=O)[C@@H](Cc2c[nH]c3ccccc23)N(C)C(=O)[C@H](Cc2ccc(O)cc2)NC(=O)[C@H](C)N(C)C(=O)[C@H](Cc2ccccc2)N(C)C1=O |  |  |
| 294 | > 1000 |  | 105 |  | 81 | CC(C)[C@@H]1NC(=O)[C@H](CCCCN)NC(=O)[C@@H](Cc2c[nH]c3ccccc23)NC(=O)[C@H](Cc2ccc(O)cc2)NC(=O)[C@H](C)N(C)C(=O)[C@H](Cc2ccccc2)NC1=O [SEGLITIDE] |  |  |
